Activity calls are given as the source filed them. The rule behind the calls is not given here.
Tests used:
[1] = n-octanol-water partition co-efficient, log P of the compound; format: physicochemical
Homo sapiens [2] = species: Homo sapiens; experiment: Inhibition of p-gp in human MES-SA/DX5 cells assessed as increase in rhodamine 123 accumulation preincubated for 20 mins followed by rhodamine 123 addition and measured after 20 mins by flow cytometric method; format: cell-based
Procedure, shortened: (§1)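 Cells in serum-free RPMI at 5 × 10^5 cells per ml (MES-SA/DX5 taken off doxorubicin one day before). Compound 20 min at 37 °C, then 5 μM rhodamine 123 for 20 min at 37 °C. Washed twice in ice-cold PBS, kept on ice. Flow cytometry at 488 nm excitation, 530 nm emission, 20 000 cells. Gmean fluorescence expressed as a ratio to untreated cells. Verapamil was the positive control.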

MES-SA = experiment: Increase in rhodamine 123 accumulation in human MES-SA cells at 5 to 100 uM preincubated for 20 mins followed by rhodamine 123 addition and measured after 20 mins by flow cytometric method; format: functional, cell-based; procedure, shortened: as §1
Homo sapiens [3] = species: Homo sapiens; experiment: Inhibition of p-gp in human MES-SA/DX5 cells assessed as potentiation of doxorubicin-induced cytotoxicity at 5 uM preincubated for 1.5 hrs followed by doxorubicin addition and measured after 48 hrs by MTT assay; format: cell-based
Homo sapiens [4] = species: Homo sapiens; experiment: Inhibition of p-gp in human MES-SA/DX5 cells assessed as increase in rhodamine 123 accumulation preincubated for 20 mins followed by rhodamine 123 addition and measured after 20 mins by fluorescence microscopic method; format: cell-based
Procedure, shortened: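 MES-SA/DX5 seeded at 2 × 10^5 cells per ml and grown two days at 37 °C. Compound at 25 μM for 20 min, then rhodamine 123 at 5 μM final for 20 min. Cells washed three times with ice-cold PBS and resuspended in cold PBS. Imaged by fluorescence microscopy with a blue filter (510–560 nm). Untreated cells served as control.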

Homo sapiens [5] = species: Homo sapiens; experiment: Inhibition of p-gp in human MES-SA/DX5 cells assessed as potentiation of doxorubicin-induced cytotoxicity at 25 uM preincubated for 1.5 hrs followed by doxorubicin addition and measured after 48 hrs by MTT assay; format: cell-based

logP [1]	SMILES	inhibition (Homo sapiens [2])	Activity (MES-SA)	inhibition (Homo sapiens [3])	inhibition (Homo sapiens [4])	inhibition (Homo sapiens [5])
1.36	CC1=C(C(=O)OCc2cccnc2)C(c2ccc(C#N)cc2)C2=C(CCCC2=O)N1 (stereo not given)	Dose-dependent effect	inactive			
2.24	CC1=C(C(=O)OCc2ccccn2)C(c2ccc(Cl)cc2)C2=C(CCCC2=O)N1 (stereo not given)	Dose-dependent effect	inactive	Active		
2.17	COc1cc(C2C(C(=O)OCc3ccccn3)=C(C)NC3=C2C(=O)CCC3)cc(OC)c1OC (stereo not given)	Dose-dependent effect	inactive			
1.73	CC1=C(C(=O)OCc2ccccn2)C(c2ccc(C#N)cc2)C2=C(CCCC2=O)N1 (stereo not given)	Dose-dependent effect	inactive	Active	Dose-dependent effect	
1.4	CC1=C(C(=O)OCc2cccnc2)C(c2cccs2)C2=C(CCCC2=O)N1 (stereo not given)	Dose-dependent effect	inactive			Active
1.51	CC1=C(C(=O)OCc2cccnc2)C(c2ccccc2[N+](=O)[O-])C2=C(CCCC2=O)N1 (stereo not given)		inactive		Dose-dependent effect	Active
2.35	CC1=C(C(=O)OCc2cccnc2)C(c2ccccc2)C2=C(CCCC2=O)N1 (stereo not given)	Dose-dependent effect	inactive			
1.88	CC1=C(C(=O)OCc2ccccn2)C(c2ccccc2[N+](=O)[O-])C2=C(CCCC2=O)N1 (stereo not given)		inactive	Active	Dose-dependent effect	
1.4	CC1=C(C(=O)OCc2ccccn2)C(c2ccco2)C2=C(CCCC2=O)N1 (stereo not given)	Dose-dependent effect	inactive			
1.51	CC1=C(C(=O)OCc2cccnc2)C(c2ccc([N+](=O)[O-])cc2)C2=C(CCCC2=O)N1 (stereo not given)	Dose-dependent effect	inactive		Dose-dependent effect	Active
2.05	CC1=C(C(=O)OCc2cccnc2)C(c2ccc(Br)cc2)C2=C(CCCC2=O)N1 (stereo not given)	Dose-dependent effect	inactive	Active		
2.42	CC1=C(C(=O)OCc2ccccn2)C(c2ccc(Br)cc2)C2=C(CCCC2=O)N1 (stereo not given)	Dose-dependent effect	inactive	Active	Dose-dependent effect	
1.88	CC1=C(C(=O)OCc2ccccn2)C(c2ccc([N+](=O)[O-])cc2)C2=C(CCCC2=O)N1 (stereo not given)	Dose-dependent effect	inactive	Active	Dose-dependent effect	
1.58	CC1=C(C(=O)OCc2ccccn2)C(c2cccc(O)c2)C2=C(CCCC2=O)N1 (stereo not given)	Dose-dependent effect	inactive			
1.21	CC1=C(C(=O)OCc2cccnc2)C(c2cccc(O)c2)C2=C(CCCC2=O)N1 (stereo not given)	Dose-dependent effect	inactive			
1.03	CC1=C(C(=O)OCc2cccnc2)C(c2ccco2)C2=C(CCCC2=O)N1 (stereo not given)	Dose-dependent effect	inactive			
1.77	CC1=C(C(=O)OCc2ccccn2)C(c2cccs2)C2=C(CCCC2=O)N1 (stereo not given)	Dose-dependent effect	inactive			
1.53	COc1ccc(C2C(C(=O)OCc3cccnc3)=C(C)NC3=C2C(=O)CCC3)cc1 (stereo not given)	Dose-dependent effect	inactive			
1.88	CC1=C(C(=O)OCc2ccccn2)C(c2cccc([N+](=O)[O-])c2)C2=C(CCCC2=O)N1 (stereo not given)	Dose-dependent effect	inactive			
2.6	CCCC1C(C(=O)OCc2ccccn2)=C(C)NC2=C1C(=O)CCC2 (stereo not given)	Dose-dependent effect	inactive			
1.58	CC1=C(C(=O)OCc2ccccn2)C(c2ccc(O)cc2)C2=C(CCCC2=O)N1 (stereo not given)	Dose-dependent effect	inactive			
2.72	CC1=C(C(=O)OCc2ccccn2)C(c2ccccc2)C2=C(CCCC2=O)N1 (stereo not given)	Dose-dependent effect	inactive			
1.9	COc1ccc(C2C(C(=O)OCc3ccccn3)=C(C)NC3=C2C(=O)CCC3)cc1 (stereo not given)	Dose-dependent effect	inactive	Active		
2.23	CCCC1C(C(=O)OCc2cccnc2)=C(C)NC2=C1C(=O)CCC2 (stereo not given)	Dose-dependent effect	inactive			
1.87	CC1=C(C(=O)OCc2cccnc2)C(c2ccc(Cl)cc2)C2=C(CCCC2=O)N1 (stereo not given)	Dose-dependent effect	inactive	Active		
